Key:
[1] = test system: HIF-2 (EPO and NDRG1) and HIF-1 (PGK1) target genes in Hep3B cells; assay: qPCR in Hep3B cells, PHD inhibitors and HIF-2α agonist co-treatment; type: cell-based; details: 10 μM PHD inhibitor alone
Outline: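 Hep3B cells were grown in DMEM with 10% FBS in 6-well plates. They were pretreated with 10 μM molidustat or roxadustat for 8 h, then 5 μM agonist was added (final DMSO 0.1%). After a further 24 h, RNA was isolated and reverse-transcribed. Target mRNAs were quantified by SYBR Green real-time PCR and normalized to ACTB in the same sample.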

[2] = test system: HIF-2 target genes in 786-O cells; assay: qPCR of endogenous HIF-2 target genes in 786-O cells; type: cell-based; details: 24 hours, PT2385 0.01-10 μM, T1001, M1001, M1002 10 μM
Outline: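 786-O cells were grown in RPMI1640 with 10% FBS in 6-well plates at 37 °C, 5% CO2. Compound was given at various concentrations with 0.1% DMSO, and DMSO alone served as control. After 24 h, RNA was isolated and converted to cDNA. SYBR Green real-time PCR was normalized to ACTB. Values are mean ± s.d., n=3 independent cultures.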

HIF-1α-ARNT heterodimer = HIF-1α-ARNT heterodimer (Mus musculus, UniProt Q61221); assay: TR-FRET-based in vitro binding assay, HIF-1α-ARNT; type: biochemical
[3] = test system: HIF-2 and HIF-1 target genes in Hep3B cells; assay: qPCR of HIF target genes in Hep3B cells under hypoxia; type: cell-based; details: hypoxia (1% O2), 10 μM, 8 h

SMILES	effect on HIF-1 selective target gene (PGK1) [1]	increase of expression of HIF-2 target genes (EPO and NDRG1) [1]	effect on expression of endogenous HIF-2 target genes [2]	effect on HIF-1α-ARNT subunit interactions (HIF-1α-ARNT heterodimer)	effect on expression of HIF-2 specific and HIF-1 specific genes [3]
O=c1c(-n2ccnn2)c[nH]n1-c1cc(N2CCOCC2)ncn1 [molidustat]	relatively small effects	3–5 fold			
Cc1nc(C(=O)NCC(=O)O)c(O)c2ccc(Oc3ccccc3)cc12 [roxadustat]	relatively small effects	3–5 fold			
CS(=O)(=O)c1ccc(Oc2cc(F)cc(C#N)c2)c2c1[C@H](O)C(F)(F)C2 [PT2385, (S)-3-((2,2-Difluoro-1-hydroxy-7-(methylsulfonyl)-2,3-dihydro-1 H-inden-4-yl)oxy)-5-fluorobenzonitrile]			dose-dependent inhibitory activity	no PT2385 effect	decreased the expression of HIF-2 specific genes (VEGF, EPO and NDRG1) but not the HIF-1 specific gene (PGK1)
